Results taken from ChEMBL document CHEMBL3621143, “Discovery of BMS-641988, a Novel Androgen Receptor Antagonist for the Treatment of Prostate Cancer” (ACS Med Chem Lett, 2015).
The source made the active and inactive calls. The calls are words filed in the database; no cut-off is given here.

What was measured:
Androgen receptor [1] = target: T1, Androgen receptor (Homo sapiens, UniProt P10275); assay: Displacement of [3H]-DHT from androgen receptor in human MDA-MB-453 cells after 90 mins by TopCount analysis; format: cell-based
T1 sequence (P10275 whole entry): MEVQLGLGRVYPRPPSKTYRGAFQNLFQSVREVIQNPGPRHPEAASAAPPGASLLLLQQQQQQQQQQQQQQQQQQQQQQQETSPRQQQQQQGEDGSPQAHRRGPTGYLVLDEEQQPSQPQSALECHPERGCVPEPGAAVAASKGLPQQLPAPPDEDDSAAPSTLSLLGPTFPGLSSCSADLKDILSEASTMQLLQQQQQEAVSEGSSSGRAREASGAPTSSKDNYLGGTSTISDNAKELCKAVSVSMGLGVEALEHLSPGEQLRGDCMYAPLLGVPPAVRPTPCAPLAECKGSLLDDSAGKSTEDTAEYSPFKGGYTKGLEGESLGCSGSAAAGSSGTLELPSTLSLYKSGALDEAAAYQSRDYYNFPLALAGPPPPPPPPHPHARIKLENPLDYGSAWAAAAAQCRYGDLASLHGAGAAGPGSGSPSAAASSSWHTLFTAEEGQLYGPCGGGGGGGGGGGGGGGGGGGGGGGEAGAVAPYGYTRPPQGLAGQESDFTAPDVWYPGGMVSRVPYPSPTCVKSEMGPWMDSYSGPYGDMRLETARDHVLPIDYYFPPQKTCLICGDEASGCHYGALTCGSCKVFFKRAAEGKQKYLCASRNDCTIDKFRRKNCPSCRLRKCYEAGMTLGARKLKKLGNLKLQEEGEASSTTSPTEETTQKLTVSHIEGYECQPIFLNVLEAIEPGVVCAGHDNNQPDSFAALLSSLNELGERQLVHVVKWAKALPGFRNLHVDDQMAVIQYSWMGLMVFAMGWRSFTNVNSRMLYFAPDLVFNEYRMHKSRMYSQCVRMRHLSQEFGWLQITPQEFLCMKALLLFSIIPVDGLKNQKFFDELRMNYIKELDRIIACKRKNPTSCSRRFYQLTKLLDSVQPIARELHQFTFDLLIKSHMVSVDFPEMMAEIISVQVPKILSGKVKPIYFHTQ

Androgen receptor [2] = target: T1, Androgen receptor; assay: Antagonist activity at androgen receptor in human MDA-MB-453 cells assessed as inhibition of DHT-induced PSA expression by alkaline phosphatase reporter gene assay; format: cell-based
Rattus norvegicus = assay: In vivo antagonist activity at androgen receptor in immature Sprague-Dawley rat prostate weight model assessed as testosterone propionate-induced weight of seminal vesicles over full body weight at 10 mg/kg, po qd administered for 4 days; format: functional; design: scale not given: the % may be the effect or the level left
How it was run: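 Immature rat prostate weight PK/PD model. Oral dosing once daily at 1 or 10 mg/kg for 4 days. Seminal vesicle weight expressed as % of full body weight, n=3, scaled so testosterone-treated control = 100% and sham = 10%.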

[3] = Plasma concentration in immature Sprague-Dawley rat prostate weight model at 10 mg/kg, po qd administered for 4 days measured 2 hrs post last dose on day 4; format: ADME, organism-based
How it was run: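 Immature rat prostate weight model, oral dosing once daily at 1 or 10 mg/kg for 4 days. Plasma drug concentration (µM) measured 2 hours post-dose on day 4, n=3.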

Hepatocyte [4] = assay: Drug metabolism in mouse hepatocytes assessed per 10^6 cells; format: ADME, cell-based
How it was run: (§1)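 Metabolic rate in mouse, rat, dog, monkey and human hepatocyte incubations, expressed as pmol/min/10^6 cells.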

LNCaP = assay: Cytotoxicity against human LNCAP cells; format: functional, cell-based
Cytochrome P450 2D6 = Cytochrome P450 2D6 (Homo sapiens, UniProt P10635); assay: Inhibition of human CYP2D6; format: ADME
Cytochrome P450 3A4 = Cytochrome P450 3A4 (Homo sapiens, UniProt P08684); assay: Inhibition of human CYP3A4; format: ADME
[5] = target: T2, Nuclear receptor subfamily 1 group I member 2 (Homo sapiens, UniProt O75469); assay: Transactivation of human PXR; format: ADME
T2 sequence (O75469 whole entry): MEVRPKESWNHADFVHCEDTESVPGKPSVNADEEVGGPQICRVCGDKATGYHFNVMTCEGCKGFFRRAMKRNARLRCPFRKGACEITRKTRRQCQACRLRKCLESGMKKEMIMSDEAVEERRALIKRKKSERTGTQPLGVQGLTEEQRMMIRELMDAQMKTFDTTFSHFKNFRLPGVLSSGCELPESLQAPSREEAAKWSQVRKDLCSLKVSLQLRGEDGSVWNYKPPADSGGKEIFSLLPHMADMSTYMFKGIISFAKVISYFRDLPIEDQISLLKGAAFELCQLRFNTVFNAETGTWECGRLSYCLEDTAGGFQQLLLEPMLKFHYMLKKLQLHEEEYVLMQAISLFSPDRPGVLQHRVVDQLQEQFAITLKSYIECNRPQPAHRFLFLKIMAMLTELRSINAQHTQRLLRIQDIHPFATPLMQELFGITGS

[6] = Fraction unbound in rat plasma by equilibrium dialysis method; format: ADME, cell-free
How it was run: (§2)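 Plasma protein binding measured by equilibrium dialysis in mouse, rat, dog and human plasma, reported as % free.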

[7] = Fraction unbound in dog plasma by equilibrium dialysis method; format: ADME, cell-free, Canis lupus familiaris; how it was run: as §2
Hepatocyte [8] = assay: Drug metabolism in rat hepatocytes assessed per 10^6 cells; format: ADME, cell-based; how it was run: as §1
[9] = Drug metabolism in dog hepatocytes assessed per 10^6 cells; format: ADME, cell-based, Canis lupus familiaris, Hepatocyte; how it was run: as §1
Hepatocyte [10] = assay: Drug metabolism in human hepatocytes assessed per 10^6 cells; format: ADME, cell-based; how it was run: as §1
[11] = Half life in mouse at 5 mg/kg, iv and 10 mg/kg, po; format: ADME, organism-based; conditions: in vivo
How it was run: (§3)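 Single IV and oral doses in mouse and rat (IV 5, PO 10 mg/kg) and dog (IV 1, PO 2 mg/kg). Half-life, clearance, AUC0-∞ (µM*h) and %F derived from the plasma profiles.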

[12] = AUC (0 to infinity) in mouse at 5 mg/kg, iv; format: ADME, organism-based; design: dose 5 mg/kg, time infinity, route intravenous; conditions: in vivo; how it was run: as §3
[13] = AUC (0 to infinity) in mouse at 10 mg/kg, po; format: ADME, organism-based; design: dose 10 mg/kg, route oral, time infinity; conditions: in vivo; how it was run: as §3
[14] = Clearance in rat at 5 mg/kg, iv and 10 mg/kg, po; format: ADME, organism-based; conditions: in vivo; how it was run: as §3
[15] = AUC (0 to infinity) in rat at 5 mg/kg, iv; format: ADME, organism-based; design: dose 5 mg/kg, route intravenous, time infinity; conditions: in vivo; how it was run: as §3
[16] = AUC (0 to infinity) in rat at 10 mg/kg, po; format: ADME, organism-based; design: dose 10 mg/kg, route oral, time infinity; conditions: in vivo; how it was run: as §3
[17] = Half life in dog at 1 mg/kg, iv and 2 mg/kg, po; format: ADME, organism-based, Canis lupus familiaris; conditions: in vivo; how it was run: as §3
[18] = Clearance in dog at 1 mg/kg, iv and 2 mg/kg, po; format: ADME, organism-based, Canis lupus familiaris; conditions: in vivo; how it was run: as §3
[19] = Oral bioavailability in dog at 2 mg/kg; format: ADME, organism-based, Canis lupus familiaris; conditions: in vivo; how it was run: as §3
CWR22 [20] = assay: Antitumor activity against human CWR22 cells in Balb/c athymic (nu/nu) mouse CWR22-BMSLD1 prostate cancer xenograft model assessed as tumor growth inhibition at 90 mg/kg, po qd administered for 45 days measured every day during compound dosing; format: functional, organism-based
How it was run: (§4)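 CWR22-BMSLD1 human prostate cancer xenograft. Oral once-daily dosing at 90 mg/kg for 45 days, or at 150 mg/kg for 35 days, with a vehicle group. Median tumor volume (mm3) tracked against days post implant.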

CWR22 [21] = assay: Antitumor activity against bicalutamide-resistant human CWR22 cells in Balb/c athymic (nu/nu) mouse CWR22-BMSLD1 prostate cancer xenograft model assessed as tumor growth inhibition at 90 mg/kg, po qd administered for 45 days measured from day 10 to 45 during compound dosing; format: functional, organism-based; how it was run: as §4

Sequence of Cytochrome P450 2D6 (P10635 whole entry): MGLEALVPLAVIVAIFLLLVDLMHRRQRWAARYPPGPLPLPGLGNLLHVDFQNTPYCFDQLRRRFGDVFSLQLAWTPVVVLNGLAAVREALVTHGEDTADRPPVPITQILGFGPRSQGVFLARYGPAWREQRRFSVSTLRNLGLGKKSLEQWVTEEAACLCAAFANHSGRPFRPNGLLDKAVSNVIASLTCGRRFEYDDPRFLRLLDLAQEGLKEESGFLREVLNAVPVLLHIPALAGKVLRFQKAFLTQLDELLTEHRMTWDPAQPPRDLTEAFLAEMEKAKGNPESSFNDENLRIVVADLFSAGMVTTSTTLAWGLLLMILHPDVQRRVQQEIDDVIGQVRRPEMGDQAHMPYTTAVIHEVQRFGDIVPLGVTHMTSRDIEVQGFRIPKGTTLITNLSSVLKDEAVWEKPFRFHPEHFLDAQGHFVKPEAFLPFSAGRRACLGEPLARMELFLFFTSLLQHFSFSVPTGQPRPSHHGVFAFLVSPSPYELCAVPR
Sequence of Cytochrome P450 3A4 (P08684 whole entry): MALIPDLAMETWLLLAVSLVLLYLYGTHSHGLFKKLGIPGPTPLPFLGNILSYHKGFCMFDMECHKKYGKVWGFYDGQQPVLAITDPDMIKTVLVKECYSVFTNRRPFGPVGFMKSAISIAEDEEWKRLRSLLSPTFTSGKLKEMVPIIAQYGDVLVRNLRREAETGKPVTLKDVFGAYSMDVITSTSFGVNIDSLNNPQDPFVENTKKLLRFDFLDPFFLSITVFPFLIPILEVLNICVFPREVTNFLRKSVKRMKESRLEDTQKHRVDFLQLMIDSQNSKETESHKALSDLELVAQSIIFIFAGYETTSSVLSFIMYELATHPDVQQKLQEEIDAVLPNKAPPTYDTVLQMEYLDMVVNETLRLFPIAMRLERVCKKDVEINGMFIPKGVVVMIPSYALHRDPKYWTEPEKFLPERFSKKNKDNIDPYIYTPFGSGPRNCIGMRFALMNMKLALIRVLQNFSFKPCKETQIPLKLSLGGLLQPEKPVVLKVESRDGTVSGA

`CCS(=O)(=O)N[C@@H]1C[C@]2(C)O[C@]1(C)[C@@H]1C(=O)N(c3ccc(C#N)c(C(F)(F)F)c3)C(=O)[C@@H]12` gave a Ki (Androgen receptor [1]) of 1.7 nM, an IC50 (Androgen receptor [2]) of 16 nM and an Activity (Rattus norvegicus) of 26%. For the same compound, the concentration at 2 h [3] was 4 µM, the Drug metabolism (Hepatocyte [4]) was 0 pmol/min and the IC50 (LNCaP) was 153 nM. For the same compound, the IC50 (Cytochrome P450 2D6) was greater than 40 µM, the IC50 (Cytochrome P450 3A4) was greater than 40 µM and the EC50 [5] was greater than 50 µM. For the same compound, the fraction unbound [6] was 0.106, the fraction unbound [7] was 0.165 and the Drug metabolism (Hepatocyte [8]) was 26 pmol/min. The Drug metabolism [9] was 3 pmol/min, the Drug metabolism (Hepatocyte [10]) was 2 pmol/min and the half-life [11] was 144 min. The AUC(0-inf) [12] was 39.1 µM·h, the AUC(0-inf) [13] was 74.1 µM·h and the clearance [14] was 6.5 mL/min/kg. It also gave an AUC(0-inf) [15] of 31.7 µM·h, an AUC(0-inf) [16] of 40.5 µM·h and a half-life [17] of 1310 min. For the same compound, the clearance [18] was 0.35 mL/min/kg, the bioavailability [19] was 79% and the TGI (CWR22 [20]) was “Active”. The TGI (CWR22 [21]) was “Active”.
